In the library only some 4.6% were active in any assay of this set; here they are far more common.
TAAR1 ag: human TAAR1 agonism; Q96RJ0; activation, % at 3 µM; actives 0.99% (n = 360,000); CHO RD-HGA16 TAAR1, Fluo-8 calcium fluorescence; vehicle wells 0%, saturating PEA agonist 100%;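 active means activation above the mean activation of all test compounds in the run plus 3 SD, cut at about 38% in these data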
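Test system: RD-HGA16 (CHO) cells co-expressing Gα16 and hTAAR1 / Benchmarks: DMSO vehicle as 0%, PEA at EC100 as 100% / Repeats: no replicates (n 1) / Measure: % activation from peak over basal fluorescence ratio, DMSO-to-PEA scaled / Timing: 17-24 h plating, Fluo-8 75 min 37 °C, 30 min RT / Technique: kinetic Fluo-8 calcium fluorescence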
CHO parental Ca: counter-screen for OX1R antagonists: effect in parental CHO cells | parental CHO-K1, ATP-induced calcium, Fluo-8 fluorescence | inhibition, % at 5.6 µM | actives 0.63% (n = 330,000) | AID 463079;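 active means inhibition above that plate's mean sample inhibition plus 3 SD, cut at about 26% in these data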
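test system = CHO parental line | reagent = ATP stimulus | measured by = intracellular calcium via Fluo-8 no-wash fluorescent dye | control set = ATP and no-ATP DMSO wells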
TAAR1 antag: antagonists of human TAAR1. Q96RJ0. CHO RD-HGA16 TAAR1, Fluo-8 calcium fluorescence, antagonist. inhibition, % at 3 µM. actives 1.5% (n = 360,000). AID 624466;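 active means inhibition above a per-plate cutoff, the mean inhibition of test compounds on that plate plus 3 SD, cut at about 49% in these data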
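Material: RD-HGA16 CHO cells with stable hTAAR1 and Gα16; Dosing: single nominal final test compound concentration of 3 µM; Schedule: seeding 17-24 h prior, 75-min 37 °C, 30-min RT dye loading; Detection: kinetic Fluo-8 calcium fluorescence measurement; Measure: % inhibition from peak post-agonist over basal fluorescence ratio; Benchmarks: vehicle and agonist controls.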
OX1R antag-1: blocks the human orexin 1 receptor; inhibition, % at 6.6 µM; O43613; actives 1.8% (n = 330,000); OX1R-expressing cells, FRET antagonist read-out; AID 485270; in the data active means inhibition mostly above about 38%, no sharp cut-off; inactive means mostly below about 40%
Target sequence (O43613 whole entry, looked up): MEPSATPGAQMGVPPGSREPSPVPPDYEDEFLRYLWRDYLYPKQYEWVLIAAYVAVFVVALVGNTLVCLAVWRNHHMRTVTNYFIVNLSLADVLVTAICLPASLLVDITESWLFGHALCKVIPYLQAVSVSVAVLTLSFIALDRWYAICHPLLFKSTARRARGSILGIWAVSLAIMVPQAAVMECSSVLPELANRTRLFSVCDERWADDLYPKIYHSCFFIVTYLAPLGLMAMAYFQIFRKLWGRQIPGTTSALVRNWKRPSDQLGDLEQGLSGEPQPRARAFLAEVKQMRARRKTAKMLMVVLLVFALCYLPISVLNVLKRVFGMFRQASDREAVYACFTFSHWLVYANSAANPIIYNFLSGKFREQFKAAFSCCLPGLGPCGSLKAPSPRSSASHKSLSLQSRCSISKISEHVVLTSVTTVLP
GPR7 antagonist: antagonists of human GPR7 (neuropeptides B/W receptor 1) | P48145 | GPR7-expressing cells, fluorescence antagonist assay | inhibition, % at 4.4 µM | actives 1.1% (n = 290,000) | AID 1861; in the data active means inhibition above about 16%, passing the limit was not always enough;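 further: cells stimulated with the agonist NPW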
OX1R antag-2: blocks the human orexin 1 receptor | O43613 | CHO/OX1R cells, Fluo-8 calcium fluorescence, orexin A | inhibition, % at 5 µM | actives 0.43% (n = 330,000) | AID 434989;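 active means inhibition above its plate's threshold, mean inhibition of all tested compounds on the plate plus 3 SD, cut at about 37% in these data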
OX1R HTRF confirm: OX1R (human) antagonism, HTRF confirmed; shares compounds with OX1R antag-1; OX1R-expressing cells, HTRF antagonist assay; inhibition, % at 6.6 µM; actives 49% (n = 1,800); AID 492964; in the data active means inhibition above about 55%;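 further: CHO cells expressing OX1R stimulated with orexin A at about EC80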
CHO-K1 HTRF cnt: signal in parental CHO-K1 cells, OX1R antagonist counter-screen; shares compounds with OX1R antag-1; HTRF counterscreen; inhibition, % at 6.6 µM; actives 48% (n = 1,800); AID 493232; in the data active means inhibition above about 17%
Of the large screens only hits and unclear results are named; the others gave an inactive call (follow-up assays come after a bar, where shown).

O=C(Cc1ccccc1)NCC(=O)OCC(=O)c1ccc([N+](=O)[O-])cc1	OX1R antag-1 85.7 | OX1R HTRF confirm inactive | CHO-K1 HTRF cnt 41.9
Cc1cccc(NC(=O)CSc2nc3ccccc3c(=O)n2C)c1C	none (no result: CHO parental Ca, OX1R antag-1, GPR7 antagonist, OX1R antag-2)
COc1cccc(-c2nn(C)c3sc(C(=O)N4CCN(c5ccccn5)CC4)cc23)c1	OX1R antag-1 78 (no result: TAAR1 ag, TAAR1 antag) | OX1R HTRF confirm inactive | CHO-K1 HTRF cnt inactive
CC1CCN(C(=O)CN(C)S(=O)(=O)c2cccc3nsnc23)CC1	OX1R antag-1 83 | OX1R HTRF confirm inactive | CHO-K1 HTRF cnt 36
CC(C)C[C@H]1COc2cc(N3CCCC3)ccc2S(=O)(=O)N1	none (no result: CHO parental Ca, OX1R antag-1, GPR7 antagonist, OX1R antag-2)
CC(=O)Oc1c(-c2ccc(Br)o2)oc2ccccc2c1=O	OX1R antag-1 83 | OX1R HTRF confirm 84 | CHO-K1 HTRF cnt inactive
COc1ccc(-n2nc([N+](=O)[O-])c(=NCCc3ccc(Cl)cc3)n2O)cc1	none
COC(=O)c1cc(C(=O)OCC(=O)NC2CCS(=O)(=O)C2)cc([N+](=O)[O-])c1 (stereo not drawn)	OX1R antag-1 84 | OX1R HTRF confirm inactive | CHO-K1 HTRF cnt 47
O=C(c1nc2nc(-c3ccccc3)cc(C(F)(F)F)n2n1)N1CCOCC1	OX1R antag-1 77 | OX1R HTRF confirm inactive | CHO-K1 HTRF cnt 27
O=C(NCCCN1CCOCC1)c1cc2cc(Br)ccc2oc1=O	OX1R antag-1 124 | OX1R HTRF confirm inactive | CHO-K1 HTRF cnt 41
COC(=O)C1=CN(c2ccccc2OC)C(N)=C(C#N)C1c1cccc([N+](=O)[O-])c1 (stereo not drawn)	none (no result: CHO parental Ca, OX1R antag-1, GPR7 antagonist, OX1R antag-2)
COc1ccc(Cc2c(-c3ccco3)nc3ccc(Cl)cn23)c(C)c1	none (no result: CHO parental Ca, OX1R antag-1, GPR7 antagonist, OX1R antag-2)
NC(=O)C1CCN(C2=C(NS(=O)(=O)c3ccccc3)C(=O)c3ccccc3C2=O)CC1	OX1R antag-1 129 | OX1R HTRF confirm 59 | CHO-K1 HTRF cnt 76
Cc1ccccc1-c1cnc2c(c1)C(=O)N([C@@H](C)CO)C[C@@H](C)[C@H](CN(C)Cc1ccccc1F)O2	none (no result: CHO parental Ca, OX1R antag-1, GPR7 antagonist, OX1R antag-2)
Cc1nc(Cl)c(C(=O)NCCc2ccccc2)c(C)c1[N+](=O)[O-]	none
C=CCN=C1NC(c2cccc(Cl)c2)C(C(=O)OC)=C(C)N1Cc1ccc(C(F)(F)F)cc1 (stereo not drawn)	none (no result: CHO parental Ca, OX1R antag-1, GPR7 antagonist, OX1R antag-2)
COc1ccc(NC(=O)C2(C)CCCN2C(=O)C(C)C)cc1OC (stereo not drawn)	none (no result: CHO parental Ca, OX1R antag-1, GPR7 antagonist, OX1R antag-2)
O=C1NC(C(=O)O)=CC(c2ccc([N+](=O)[O-])cc2)N1 (stereo not drawn)	OX1R antag-1 104 | OX1R HTRF confirm inactive | CHO-K1 HTRF cnt 78
COCCNC(=O)CN(c1cc(Cl)ccc1OC)S(=O)(=O)c1ccc(C)c([N+](=O)[O-])c1	none
COc1cc2c(cc1OC)CN(C(=O)CN1C(=O)c3ccc([N+](=O)[O-])cc3C1=O)CC2	OX1R antag-1 98 (no result: GPR7 antagonist) | OX1R HTRF confirm inactive | CHO-K1 HTRF cnt 37
O=C(Oc1ccc(Cl)c2cccnc12)N1CCOCC1	none
COc1ccccc1-c1nnc(C2CCN(S(=O)(=O)c3cccc([N+](=O)[O-])c3)CC2)o1	none
COc1ccc2cc(C(N)=O)/c(=N/NC(=O)c3ccco3)oc2c1	OX1R antag-1 79 | OX1R HTRF confirm inactive | CHO-K1 HTRF cnt inactive
CCC(c1nnnn1-c1ccc2c(c1)OCCO2)N1CCN(c2ccc(C(F)(F)F)cc2[N+](=O)[O-])CC1 (stereo not drawn)	none (no result: CHO parental Ca, OX1R antag-1, GPR7 antagonist, OX1R antag-2)
CCOC(=O)c1nn(-c2ccccc2)c(=O)c2c(N)scc12	OX1R antag-1 108 | OX1R HTRF confirm inactive | CHO-K1 HTRF cnt 17
O=C1c2cccc3cc([N+](=O)[O-])cc(c23)C(=O)N1c1nncs1	OX1R antag-1 78 (no result: GPR7 antagonist) | OX1R HTRF confirm 61 | CHO-K1 HTRF cnt 86
CCOc1ccc(CCNC(=O)COC(=O)c2ccc[nH]c2=O)cc1OCC	none (no result: GPR7 antagonist)
COCCNC(=O)C(c1ccc(Cl)cc1)N(Cc1ccco1)C(=O)CCC(=O)Nc1ccccn1 (stereo not drawn)	OX1R antag-1 82 | OX1R HTRF confirm 58 | CHO-K1 HTRF cnt inactive

Screening data from PubChem.
